Where only a bound is given, the exact number is not on record here.

The target of data set [1] is Endoplasmin (Canis lupus familiaris, UniProt P41148). Description: Inhibition of FITC-geldanamycin binding to canine GRP94 incubated for 5 hrs by fluorescence polarization assay.
Data set [2] addresses T1, Heat shock protein HSP 90-alpha (Homo sapiens, UniProt P07900). Kind of data set: Inhibition of FITC-geldanamycin binding to HSP90alpha (unknown origin) incubated for 5 hrs by fluorescence polarization assay.
Data set [3] has as its target Endoplasmin (Homo sapiens, UniProt P14625). Kind of data set: Binding affinity to GRP94 N-domain (unknown origin).
For data set [4], the species on record is Homo sapiens. Description: Selectivity ratio of IC50 for inhibition of human recombinant HSP90alpha expressed in Escherichia coli by fluorescence polarization assay to IC50 for inhibition of GRP94 (unknown origin).
In data set [5] the target is T1, Heat shock protein HSP 90-alpha. Kind of data set: Inhibition of human recombinant HSP90alpha expressed in Escherichia coli by fluorescence polarization assay.
In data set [6] the target is Heat shock protein HSP90 (Homo sapiens, UniProt P07900+P08238). Description: Inhibition of FITC-geldanamycin binding to human His-tagged HSP90alpha N-terminal domain (1 to 236 residues) expressed in Escherichia coli BL21star (DE3) after 4 hrs by FP assay relative to control.
Data set [7] concerns the target T1, Heat shock protein HSP 90-alpha. Kind of data set: Inhibition of HSP90alpha in human PANC1 cells assessed as akt degradation at 1 uM after 36 hrs by Western blot analysis. In kind it is cell-based. The gist of the method:
(§1)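 Panc-1 cells treated 36 h; total protein lysate with protease/phosphatase inhibitors; equal protein by BCA on SDS-PAGE, PVDF, Western blot for Hsp70 and Akt, β-actin loading control; AT13387 reference.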

Data set [8] in a line: Inhibition of FITC-geldanamycin binding to dog GST-tagged GRP94 N41 deletion mutant (69 to 337 residues) expressed in Escherichia coli BL21star (DE3) after 4 hrs by GM-FITC-based FP assay. On the set-up: species or system Canis lupus familiaris.
Data set [9] is filed under the species Canis lupus familiaris. Kind of data set: Inhibition of FITC-geldanamycin binding to dog GST-tagged GRP94 N41 deletion mutant (69 to 337 residues) expressed in Escherichia coli BL21star (DE3) at 100 uM after 4 hrs by FP assay relative to control.
Data set [10] deals with T1, Heat shock protein HSP 90-alpha. Kind of data set: Inhibition of HSP90alpha in human PANC1 cells assessed as up-regulation of Hsp70 at 1 uM after 36 hrs by Western blot analysis. In kind it is cell-based. The gist of the method: as §1

Sequence of Endoplasmin (Canis lupus familiaris, UniProt P41148) (P41148 whole entry): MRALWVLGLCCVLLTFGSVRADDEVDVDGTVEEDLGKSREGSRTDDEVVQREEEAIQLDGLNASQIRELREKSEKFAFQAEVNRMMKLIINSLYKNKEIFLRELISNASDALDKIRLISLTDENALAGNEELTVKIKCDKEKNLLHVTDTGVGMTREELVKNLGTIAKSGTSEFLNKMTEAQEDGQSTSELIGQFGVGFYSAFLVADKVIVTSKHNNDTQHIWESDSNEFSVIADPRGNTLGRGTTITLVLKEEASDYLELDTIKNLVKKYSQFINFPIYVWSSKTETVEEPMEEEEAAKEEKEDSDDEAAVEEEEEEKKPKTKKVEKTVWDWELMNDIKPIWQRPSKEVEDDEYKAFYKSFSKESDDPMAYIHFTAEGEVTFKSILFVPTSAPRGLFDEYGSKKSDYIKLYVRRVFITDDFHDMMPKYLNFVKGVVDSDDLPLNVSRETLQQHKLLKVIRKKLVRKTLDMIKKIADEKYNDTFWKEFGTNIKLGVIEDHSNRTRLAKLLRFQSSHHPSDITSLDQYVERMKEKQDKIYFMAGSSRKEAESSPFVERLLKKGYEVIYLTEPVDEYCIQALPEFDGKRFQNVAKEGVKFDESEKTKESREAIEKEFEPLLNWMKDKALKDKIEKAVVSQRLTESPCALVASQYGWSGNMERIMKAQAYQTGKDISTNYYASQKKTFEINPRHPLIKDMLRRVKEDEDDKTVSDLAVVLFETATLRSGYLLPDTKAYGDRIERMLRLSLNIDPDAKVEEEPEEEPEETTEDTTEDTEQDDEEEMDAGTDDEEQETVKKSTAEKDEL
Sequence of Endoplasmin (Homo sapiens, UniProt P14625) (P14625 whole entry): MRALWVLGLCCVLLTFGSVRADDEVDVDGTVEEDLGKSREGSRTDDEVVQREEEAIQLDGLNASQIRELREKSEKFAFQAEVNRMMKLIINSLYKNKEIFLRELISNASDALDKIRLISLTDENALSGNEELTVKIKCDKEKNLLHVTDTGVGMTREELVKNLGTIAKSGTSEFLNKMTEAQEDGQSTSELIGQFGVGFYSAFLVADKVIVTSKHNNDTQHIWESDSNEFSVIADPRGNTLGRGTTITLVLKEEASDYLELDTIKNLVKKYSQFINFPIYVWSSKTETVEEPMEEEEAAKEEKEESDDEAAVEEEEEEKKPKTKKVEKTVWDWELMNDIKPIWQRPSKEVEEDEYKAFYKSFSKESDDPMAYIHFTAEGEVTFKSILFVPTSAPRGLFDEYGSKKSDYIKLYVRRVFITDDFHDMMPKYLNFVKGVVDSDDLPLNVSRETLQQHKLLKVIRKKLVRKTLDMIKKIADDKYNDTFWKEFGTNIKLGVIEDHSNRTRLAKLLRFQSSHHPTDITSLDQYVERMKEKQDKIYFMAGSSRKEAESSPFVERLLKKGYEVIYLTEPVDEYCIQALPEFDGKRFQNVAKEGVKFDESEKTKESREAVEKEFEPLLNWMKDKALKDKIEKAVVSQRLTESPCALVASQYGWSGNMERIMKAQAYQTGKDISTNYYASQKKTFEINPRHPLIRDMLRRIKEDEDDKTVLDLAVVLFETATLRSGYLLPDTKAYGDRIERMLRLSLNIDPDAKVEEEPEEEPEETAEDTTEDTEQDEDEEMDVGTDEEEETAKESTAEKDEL

`COC(=O)c1c(O)cc(O)c(Cl)c1CCC(=O)NC1=CC(=O)C(OC)=CC1=O`: the values for the Kd in [1] and in data set [2] were 520 nM and 870 nM, respectively.

`C#CCCCn1cnc(N)c2nc(Sc3ccc(C)cc3C)nc1-2`: the IC50 is 11.8 µM in [3] and more than 250 µM in data set [5]. For the same compound, the Ratio IC50 in data set [4] is more than 21.

`CC(C)c1cc(C(=O)N2Cc3ccc(CN4CCN(C)CC4)cc3C2)c(O)cc1O` [ONALESPIB]: the results for the IC50 in data set [6] and in data set [8] were 0.022 µM and 20 nM, respectively. Also, the “inhibition (INH)” value in data set [7] and in data set [10] was “Active” each time. This compound also yielded an inhibition in data set [9] of 100%.

For the origin of these results see ChEMBL document CHEMBL4152387, “Discovery of a Potent Grp94 Selective Inhibitor with Anti-Inflammatory Efficacy in a Mouse Model of Ulcerative Colitis” (J Med Chem, 2018).
